Experimental data reported in ChEMBL document CHEMBL4725234, “Structure-activity relationship analyses of fusidic acid derivatives highlight crucial role of the C-21 carboxylic acid moiety to its anti-mycobacterial activity” (Bioorg Med Chem, 2020).
≈ marks a conversion by molar mass, not a printed value.

Key:
[1] = system: Mycobacterium tuberculosis; experiment: Antimycobacterial activity against Mycobacterium tuberculosis H37Rv; type: functional
Method in brief: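 Drug-sensitive M. tuberculosis H37Rv grown in a glycerol-containing medium; MIC99 is the minimum concentration that inhibits growth of 99% of the bacterial population.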

CHO-K1 = experiment: Cytotoxicity against CHOK1 cells assessed as reduction in cell viability; type: cell-based; settings: Cricetulus griseus

Structure (SMILES) | MIC99 [1] | IC50 (CHO-K1)
CCCS(=O)(=O)NNC(=O)/C(CCC=C(C)C)=C1\[C@@H](OC(C)=O)C[C@@]2(C)[C@H]1C[C@@H](O)[C@H]1[C@@]3(C)CC[C@@H](O)[C@@H](C)[C@@H]3CC[C@@]12C | 40 µM (≈ 25.5 µg/mL) | 79.7 µM
CC(=O)O[C@H]1C[C@@]2(C)[C@@H](C[C@@H](O)[C@H]3[C@@]4(C)CC[C@@H](O)[C@@H](C)[C@@H]4CC[C@@]32C)/C1=C(\CCC=C(C)C)C(=O)NNS(=O)(=O)c1ccc(C)cc1 | > 125 µM | 48.2 µM
CCCc1noc(/C(CCC=C(C)C)=C2\[C@@H](OC(C)=O)C[C@@]3(C)[C@H]2C[C@@H](O)[C@H]2[C@@]4(C)CC[C@@H](O)[C@@H](C)[C@@H]4CC[C@@]23C)n1 | 80 µM (≈ 46.6 µg/mL) | 68.2 µM
CC(=O)O[C@H]1C[C@@]2(C)[C@@H](C[C@@H](O)[C@H]3[C@@]4(C)CC[C@@H](O)[C@@H](C)[C@@H]4CC[C@@]32C)/C1=C(\CCC=C(C)C)c1nc(C)no1 | > 125 µM | 47.8 µM
CC(=O)O[C@H]1C[C@@]2(C)[C@@H](C[C@@H](O)[C@H]3[C@@]4(C)CC[C@@H](O)[C@@H](C)[C@@H]4CC[C@@]32C)/C1=C(\CCCC(C)C)C(=O)NNS(C)(=O)=O | 10 µM (≈ 6.11 µg/mL) | 97.8 µM
CC(=O)O[C@H]1C[C@@]2(C)[C@@H](C[C@@H](O)[C@H]3[C@@]4(C)CC[C@@H](O)[C@@H](C)[C@@H]4CC[C@@]32C)/C1=C(\CCC=C(C)C)C(=O)NS(C)(=O)=O | 80 µM (≈ 47.5 µg/mL) | > 169 µM
CCCCCCCCCCCCNC(=O)/C(CCC=C(C)C)=C1\[C@@H](OC(C)=O)C[C@@]2(C)[C@H]1C[C@@H](O)[C@H]1[C@@]3(C)CC[C@@H](O)[C@@H](C)[C@@H]3CC[C@@]12C | > 125 µM | > 146 µM
CC(=O)O[C@H]1C[C@@]2(C)[C@@H](C[C@@H](O)[C@H]3[C@@]4(C)CC[C@@H](O)[C@@H](C)[C@@H]4CC[C@@]32C)/C1=C(\CCC=C(C)C)c1nc(-c2ccc(F)cc2)no1 | > 125 µM | 77.4 µM
CC(=O)O[C@H]1C[C@@]2(C)[C@@H](C[C@@H](O)[C@H]3[C@@]4(C)CC[C@@H](O)[C@@H](C)[C@@H]4CC[C@@]32C)/C1=C(\CCC=C(C)C)C(=O)Nc1nn[nH]n1 | 40 µM (≈ 23.4 µg/mL) | > 171 µM
CC(=O)O[C@H]1C[C@@]2(C)[C@@H](C[C@@H](O)[C@H]3[C@@]4(C)CC[C@@H](O)[C@@H](C)[C@@H]4CC[C@@]32C)/C1=C(\CCC=C(C)C)c1n[nH]c(=O)o1 | 80 µM (≈ 44.5 µg/mL) | 82 µM
CC(=O)O[C@H]1C[C@@]2(C)[C@@H](C[C@@H](O)[C@H]3[C@@]4(C)CC[C@@H](O)[C@@H](C)[C@@H]4CC[C@@]32C)/C1=C(\CCC=C(C)C)C(=O)NNS(=O)(=O)c1ccc(Cl)cc1 | > 125 µM | 53.2 µM
CCCCCCCCCCCCCCNC(=O)/C(CCC=C(C)C)=C1\[C@@H](OC(C)=O)C[C@@]2(C)[C@H]1C[C@@H](O)[C@H]1[C@@]3(C)CC[C@@H](O)[C@@H](C)[C@@H]3CC[C@@]12C | > 125 µM | > 140 µM
CO[C@H]1C[C@@]2(C)[C@@H](C[C@@H](O)[C@H]3[C@@]4(C)CC[C@@H](O)[C@@H](C)[C@@H]4CC[C@@]32C)/C1=C(\CCC=C(C)C)C(=O)O | 18.7 µM (≈ 9.14 µg/mL) | 29 µM
CC(=O)O[C@H]1C[C@@]2(C)[C@@H](C[C@@H](O)[C@H]3[C@@]4(C)CC[C@@H](O)[C@@H](C)[C@@H]4CC[C@@]32C)/C1=C(\CCC=C(C)C)c1n[nH]c(=S)o1 | 80 µM (≈ 45.8 µg/mL) | 70 µM
CCCCS(=O)(=O)NNC(=O)/C(CCC=C(C)C)=C1\[C@@H](OC(C)=O)C[C@@]2(C)[C@H]1C[C@@H](O)[C@H]1[C@@]3(C)CC[C@@H](O)[C@@H](C)[C@@H]3CC[C@@]12C | > 125 µM | 49.9 µM
CCS(=O)(=O)NNC(=O)/C(CCC=C(C)C)=C1\[C@@H](OC(C)=O)C[C@@]2(C)[C@H]1C[C@@H](O)[C@H]1[C@@]3(C)CC[C@@H](O)[C@@H](C)[C@@H]3CC[C@@]12C | 40 µM (≈ 24.9 µg/mL) | 77.3 µM
